From ChEMBL document CHEMBL1122742, “Cardiotonic agents. 1. 4,5-Dihydro-6-[4-(1H-imidazol-1-yl)phenyl]-3 (2H)-pyridazinones: novel positive inotropic agents for the treatment of congestive heart failure” (J Med Chem, 1984)
Where “and” joins values, the source holds several entries; their conditions need not be identical. Equal values may be shown once.

Tests used:
Canis familiaris [1] = test: Positive inotropic activity in anesthetized dogs; assay type: functional; details: Canis lupus familiaris
Procedure, shortened: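 Anesthetized dogs received increasing intravenous half-log doses across 0.001–1.0 mg/kg. dP/dtmax was recorded while heart rate and aortic pressure were monitored. ED50 was taken from the linear part of each animal's dose–response curve by least squares, then averaged as mean and SEM.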

Canis familiaris [2] = test: Positive inotropic effect (increased myocardial contractility) in chronically instrumented conscious dogs at 1.0 mg/kg oral administration for 6 hours; assay type: functional, Canis lupus familiaris
Canis familiaris [3] = test: Positive inotropic effect (increased myocardial contractility) in anesthetized dogs at 0.01-1.0 mg/kg intravenous administration, range 10.2-146.7
Canis familiaris [4] = test: Positive inotropic effect (reduced mean aortic blood pressure) in anesthetized dogs at 0.001-1.0 mg/kg intravenous administration, range 0.7-22.4; assay type: functional, Canis lupus familiaris, Artery
Procedure, shortened: (§1)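 Anesthetized dogs were given increasing intravenous half-log doses within 0.001–1.0 mg/kg. Heart rate, aortic blood pressure and dP/dtmax were recorded simultaneously. Changes are expressed as percent of control, with mean ± error at each dose.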

Bos taurus = organism: Bos taurus; test: Percent inhibition of crude bovine cardiac phosphodiesterase at 190 uM
Canis familiaris [5] = test: Positive inotropic effect (increase in heart rate) in chronically instrumented conscious dogs at 1.0 mg/kg oral administration for 6 hours; assay type: functional, Canis lupus familiaris
Canis familiaris [6] = test: Positive inotropic effect (increase in heart rate) in anesthetized dogs at 0.001-1.0 mg/kg intravenous administration, range is 1.2-33.8; assay type: functional, Canis lupus familiaris; procedure, shortened: as §1
Canis familiaris [7] = test: Positive inotropic effect (increase in heart rate) in chronically instrumented conscious dogs at 0.1 mg/kg oral administration for 6 hours
Canis familiaris [8] = test: Positive inotropic effect (increased myocardial contractility) in anesthetized dogs at 0.001-0.10 mg/kg intravenous administration, range 10.5-148.5
Canis familiaris [9] = test: Positive inotropic effect (reduced mean aortic blood pressure) in anesthetized dogs at 0.001-1.0 mg/kg intravenous administration; assay type: functional, Canis lupus familiaris, Artery; procedure, shortened: as §1
Canis familiaris [10] = test: Positive inotropic effect (increase in heart rate) in anesthetized dogs at 0.001-1.0 mg/kg intravenous administration, range is 2.5-43.8; assay type: functional, Canis lupus familiaris; procedure, shortened: as §1
Canis familiaris [11] = test: Positive inotropic effect (increased myocardial contractility) in chronically instrumented conscious dogs at 0.1 mg/kg oral administration for 6 hours

SMILES: COc1cc([S+](C)[O-])ccc1-c1nc2cccnc2[nH]1 (configuration not stated) [SULMAZOLE]
- ED50 (Canis familiaris [1]): 0.435 mg/kg

SMILES: O=C1CCC(c2ccc(-n3ccnc3)cc2)=NN1 [IMAZODAN]
- dP/dt max (Canis familiaris [2]): 42.6
- dP/dt max (Canis familiaris [3]): 10.2
- ED50 (Canis familiaris [1]): 0.045 mg/kg
- Blood pressure (Canis familiaris [4]): 0.7
- inhibition (Bos taurus): 50%
- Heart rate (Canis familiaris [5]): 48.1
- Heart rate (Canis familiaris [6]): 0

SMILES: CC1CC(O)=NN=C1c1ccc(-n2ccnc2)cc1 (configuration not stated) [CI-930]
- Heart rate (Canis familiaris [7]): 41.6
- ED50 (Canis familiaris [1]): 0.013 mg/kg
- dP/dt max (Canis familiaris [8]): 10.5
- Blood pressure (Canis familiaris [9]): 19 and 7.4
- Heart rate (Canis familiaris [10]): 2.5
- dP/dt max (Canis familiaris [11]): 50.2

SMILES: Nc1cc(-c2ccncc2)c[nH]c1=O [INAMRINONE]
- ED50 (Canis familiaris [1]): 0.389 mg/kg

SMILES: CSc1ccc(C(=O)c2[nH]c(=O)[nH]c2C)cc1 [ENOXIMONE]
- ED50 (Canis familiaris [1]): 0.283 mg/kg

SMILES: Cc1[nH]c(=O)c(C#N)cc1-c1ccncc1 [MILRINONE]
- ED50 (Canis familiaris [1]): 0.037 mg/kg
